The list is not random: actives were taken first. Their share in the collection is about 3%.
ANO1 activ: activators or potentiators of mouse TMEM16A chloride channel; B-score at 10 µM; Q8BHY3; HEK293 TMEM16A/YFP-H148Q/I152L, iodide quench fluorescence; hits give low values; 340,000 compounds, 0.3% hits;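 active = fluorescence-ratio B-score plate-corrected deviation score at least 3 library SD below zero, with starting fluorescence score within 5 deviations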;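 also: channel opened by trigger with iodide after compound preincubation; score built on the fluorescence ratio of max minus min over baseline; more negative score means more quench and so TMEM16A activation or potentiation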
Kir21 block: blocks the mouse Kir2.1 inward-rectifier potassium channel | B-score at 10 µM | 310,000 compounds, 0.85% hits | HEK293-Kir2.1, FluxOR thallium flux fluorescence; hits give low values | AID 1672 | P35561;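 active = fluorescence ratio B-score at or below minus 3 SD of library scores, with starting-brightness B-score within 2 SD, cut at about -4.2 in these data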;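 also: channel flux triggered by added potassium and thallium sulfate stimulus; B-score of peak minus minimum fluorescence over baseline after thallium stimulus; more negative B-score means stronger Kir2.1 block with less thallium influx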
FID counter: displaces DNA intercalator in HCV helicase counter-screen; inhibition, % at 7.9 µM; 290,000 compounds, 0.17% hits; DNA fluorescent intercalator displacement, fluorescence; AID 1845; in the data active = inhibition above about 37%;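 also: 0% = vehicle and 100% = reference compound; higher means more ethidium bromide displaced from hairpin DNA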
SR-BI DiI inh: mouse SR-BI HDL lipid transfer inhibition | Q61009 | ldlA[mSR-BI] CHO cells, DiI-HDL uptake fluorescence, 3 h | inhibition, % at 12.5 µM | 320,000 compounds, 0.96% hits | AID 488896;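 active = mean replicate inhibition of at least 70% and a set share of replicates each scoring 70 or more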;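 also: 0% = median of neutral control wells and 100% = median of positive control wells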
SR-BI uptake up: activators of SR-BI mediated HDL lipid uptake. 320,000 compounds, 0.096% hits. CHO ldlA[mSR-BI] cells, DiI-HDL uptake fluorescence, 3 h; 100 = double the neutral-control signal. activation, % at 12.5 µM;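 active = mean replicate activation of at least 60% and every replicate at or above 60%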;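 also: 0% = median plate neutral-control signal and 100% = twice that signal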
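Material: SR-BI-overexpressing, LDLR-lacking CHO cells; schedule: compound exposure 3 h, 37 °C; reagent: DiI-labelled HDL at 10 µg/mL final; technique: bottom-read fluorescence, 550/595 nm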
TMEM16A inh: inhibitors of mouse TMEM16A calcium-activated chloride channel; AID 588511; HEK293 TMEM16A/YFP iodide influx fluorescence, ionomycin; Q8BHY3; 310,000 compounds, 1.2% hits; normalized B-score (activity score, 25-100; higher = stronger inhibition) at 10 µM;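 active = ratio plate-corrected score three or more library SD toward inhibition, starting fluorescence score within five deviations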;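 also: score derived from kinetic fluorescence span divided by baseline fluorescence per well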
Numbers without * were called inactive; i = inactive; nt = no result shown.

SMILES	ANO1 activ	Kir21 block	FID counter	SR-BI DiI inh	SR-BI uptake up	TMEM16A inh
C=C1CCN(c2ccc(C(=O)NCCC)cc2[N+](=O)[O-])CC1	-6.4*	-2	nt	35	-35	i
C=CCN(c1ccccc1OC)S(=O)(=O)c1ccc(Cl)c(C(=O)Nc2ccc(N3CCOCC3)cc2)c1	i	0.37	-5	96*	-96	i
Cc1cccc(NC(=O)c2ccc(N3CCOCC3)c([N+](=O)[O-])c2)n1	i	-0.02	-13	24	-24	i
CC(C)(C)OC(=O)N1CCC[C@H]1c1nnc(SCc2ccc(Cl)cc2Cl)o1	i	-3.3	-37	17	-17	i
CCCCCC(=O)Nc1cc(N(C)C)nc2ccccc12	i	-0.37	16	-7	7	i
CC(Sc1nnc(-c2ccncc2)n1-c1ccc(F)cc1)C(=O)NC1CC1 (configuration not stated)	i	nt	nt	-41	41	nt
CC(C)Cc1nnc(NC(=O)C2CSC3(C)CCC(=O)N23)s1 (configuration not stated)	i	-0.35	nt	-47	47	i
CC1CCCC(NC(=O)CSc2nnc(-c3cccnc3)n2N)C1C (configuration not stated)	i	nt	nt	-17	17	nt
Cc1onc(-c2c(Cl)cccc2Cl)c1C(=O)c1ccccc1	i	-0.1	-11	-1	1	i
Cc1ccc2nc(N(CCCN(C)C)C(=O)CCc3ccccc3)sc2c1	i	-5.6*	14	-2	2	i
COc1cccc(N2CCN(CC(=O)NC3=Nc4ccccc4N=C(C)C3c3ccccc3)CC2)c1 (configuration not stated)	i	0.25	-4	8	-8	i
CC(C)CCNC(=O)NC(=O)COC(=O)c1cc(S(=O)(=O)N2CCOCC2)ccc1N1CCCCC1	-12*	-0.81	-19	-14	14	i
N#Cc1nc(-c2ccc(OCc3ccccc3)cc2)oc1N1CCOCC1	i	1.6	-1	71*	-71	i
CC1=NNC(=O)C1C(c1ccc(F)cc1)C(C#N)C#N (configuration not stated)	i	-4.3*	0	-5	5	i
Cc1ccc(NC(=O)Cn2cccc2)cc1Cl	i	2	-6	4	-4	i
Cc1ccnc(N=Cc2c(O)ccc3oc4c(c23)CCCC4)c1	nt	nt	6	nt	nt	i
CN1CCN(Cc2ccc(Sc3ccc(Cl)cc3)c([N+](=O)[O-])c2)CC1	i	-5.3*	35	-16	16	i
CCOC(=O)C1=C(O)/C(=C/c2cc(OC)c(O)c(OC)c2)SC1=Nc1ccc(OC)cc1	i	-1.6	-6	86*	-86	nt
COc1cccc(OC)c1C(=O)Nc1ccc2c(c1)N(S(=O)(=O)c1cccs1)CCC2	i	-0.33	-30	77*	-77	i
COCCNC(=O)C12CC3CC(CC(Cl)(C3)C1)C2	i	0.24	0	nt	nt	i
Cc1ccc(S(=O)(=O)N2CCN(c3nn(C)c(=O)n(C)c3=O)CC2)cc1C	i	nt	nt	4	-4	nt
CCn1c2ccccc2c2cc(NC(=O)c3ccco3)ccc21	i	0.23	-5	82*	-82	i
Cc1nn(CC(=O)NCCCN2CCN(C)CC2)c(=O)c2cc(-c3ccccc3)nn12	i	1.8	20	-9	9	i
CN(C(=S)NC(=O)CCCOc1ccc(Cl)cc1Cl)c1ccccc1	i	-4.9*	-8	15	-15	i
COc1ccc(CN(C)C(=O)c2sccc2-c2ccccc2)c(OC)c1	i	-2.1	-37	12	-12	i
SMILES	ANO1 activ	Kir21 block	FID counter	SR-BI DiI inh	SR-BI uptake up	TMEM16A inh
Cc1ccc2c(c1)N(S(=O)(=O)c1ccc(CN3C(=O)c4cccnc4C3=O)cc1)CCO2	-23*	-0.1	-11	-21	21	i
C[C@@H](C(=O)NCCc1ccccc1F)N1C(=O)N2CCc3c([nH]c4ccccc34)[C@@]2(C)C1=O	i	-0.03	-35	30	-30	25*
CC(=O)c1sc(NC(=O)COc2ccc(C(C)C)c(C)c2)nc1C	i	0.51	-4	22	-22	i
CCN1C(=O)[C@H]2[C@H]3CN=C(SCc4ccc(C(=O)OC)cc4)N3[C@@](C)(C(=O)OC)[C@H]2C1=O	nt	nt	nt	-16	16	nt
Cc1ccc(NC(=O)c2cccs2)cc1S(=O)(=O)Nc1cccc(Cl)c1	i	-0.93	-4	18	-18	100*
COc1ccc2[nH]c3c(c2c1)CCN1C(=O)C(CC(=O)NCCc2ccccn2)C[C@H](C(=O)N(C(C)C)C(C)C)[C@@]31C (some centres not stated)	nt	nt	nt	-17	17	nt
CCOC(=O)c1cnc2c(C)cccc2c1NCCCN1CCOCC1	i	1	55*	nt	nt	i
COc1cc(OC)cc(C(=O)NC(=S)NNC(=O)[C@H]2C[C@@H]2c2ccccc2)c1	i	0.93	-5	20	-20	100*
Cc1ccc(NC2=Nc3ccccc3N3C2=Nc2c(c(C)nn2-c2ccccc2)C3c2ccc(O)c(O)c2)cc1 (configuration not stated)	i	nt	-14	119*	-119	nt
COc1ccc(-c2[nH]ncc2CNC(C)CCn2cccn2)cc1F (configuration not stated)	i	-0.34	6	0	0	i
CN(C)S(=O)(=O)c1cccc(NC(=O)c2cccc(S(=O)(=O)N3CCc4ccccc43)c2)c1	i	nt	nt	61	-61	nt
COc1cccc(NC(=O)CN(C)CC(=O)Nc2ccc(C)c([N+](=O)[O-])c2)c1	i	0.15	-31	-5	5	i
Cc1cc(N2CCN(C)CC2)nc2ccc(NC(=S)N3CCCCC3)cc12	i	-0.39	22	31	-31	nt
Cc1cccc(OCC(=O)N2CCCc3ccccc32)c1	i	-0.61	-17	-20	20	i
CC1CCN(CCCOc2ccc(OCc3ccccc3)cc2)CC1	i	-7.2*	25	4	-4	i
O=C(Nc1nc2ccc(Br)cc2s1)c1ccco1	i	0.05	2	93*	-93	i
COc1cc(-c2nc(-c3cccc(C)c3)no2)cc(OC)c1OC	i	1.1	-9	84*	-84	i
CCC(C)(C)C1CCC(NC(=O)c2ccc(S(=O)(=O)N3CCOCC3)cc2)CC1 (configuration not stated)	i	nt	nt	-67	67*	nt
O=C(C1CCC1)N1CCc2cc(S(=O)(=O)N3CCCCC3)ccc21	i	-0.52	-5	4	-4	i
O=C1CCC(C(=O)N2CCN(c3cnccn3)CC2)CN1CCc1ccc(Cl)cc1 (configuration not stated)	i	0.92	-26	-9	9	nt
Cc1cccc(NC(=O)c2ccc(N3CCCCC3)c([N+](=O)[O-])c2)n1	i	-1.8	-5	77*	-77	i
COc1ccc(-n2ccc(-c3nn(-c4cccc(C(F)(F)F)c4)ccc3=O)n2)cc1	-43*	-0.35	-27	-2	2	i
